Measured values from different studies.
Protocols differ between the studies behind these lines.
Target: Protein kinase C epsilon type (PRKCE, Homo sapiens, UniProt Q02156)
One construct used (Q02156 1-737): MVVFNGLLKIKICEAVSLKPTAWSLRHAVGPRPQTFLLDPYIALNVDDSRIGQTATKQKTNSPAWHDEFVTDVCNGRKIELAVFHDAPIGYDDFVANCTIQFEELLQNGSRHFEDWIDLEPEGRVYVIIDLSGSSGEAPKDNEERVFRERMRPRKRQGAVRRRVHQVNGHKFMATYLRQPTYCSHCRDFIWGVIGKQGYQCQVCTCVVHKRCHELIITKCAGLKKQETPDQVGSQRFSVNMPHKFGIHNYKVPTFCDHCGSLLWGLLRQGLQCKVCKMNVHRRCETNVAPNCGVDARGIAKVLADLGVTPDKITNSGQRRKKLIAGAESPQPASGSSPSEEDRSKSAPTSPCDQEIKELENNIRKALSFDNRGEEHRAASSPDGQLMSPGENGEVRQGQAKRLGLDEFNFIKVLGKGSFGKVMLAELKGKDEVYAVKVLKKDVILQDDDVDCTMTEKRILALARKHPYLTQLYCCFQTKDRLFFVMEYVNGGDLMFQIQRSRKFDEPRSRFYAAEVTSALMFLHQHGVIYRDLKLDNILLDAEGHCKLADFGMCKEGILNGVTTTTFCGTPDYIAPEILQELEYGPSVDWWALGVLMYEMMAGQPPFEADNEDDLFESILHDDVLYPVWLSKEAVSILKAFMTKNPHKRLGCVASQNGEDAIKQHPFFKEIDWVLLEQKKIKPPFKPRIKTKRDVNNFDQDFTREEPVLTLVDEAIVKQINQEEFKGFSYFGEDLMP

SMILES	effect on	mode	technique	tested at	endpoint	value
C#Cc1cnc(Nc2ccnc(CO)c2)nc1Nc1ccccc1S(C)(=O)=NC#N (stereo not drawn)	cell-free assay			1 µM	remaining signal	62%
N#Cc1ccc(NC(=O)Nc2ccccc2)cc1	cell-free assay		competition with immobilised ligand	25 µM	remaining binding	100%
CC#CC(=O)N1CCC[C@H]1c1nc(-c2ccc(C(=O)Nc3ccccn3)cc2)c2c(N)nccn12	enzyme activity	inhibitor		1 µM	inhibition	0%
C1=C/COCc2cc(ccc2OCCN2CCCC2)Nc2nccc(n2)-c2cccc(c2)COC/1	binding			0.1 µM	remaining binding	68%
Cc1ccc(NC(=O)c2ccnc(C(F)(F)F)c2)cc1-c1cc(OCCO)nc(N2CCOCC2)c1	binding			1 µM	remaining binding	75%
COc1ccc2oc(-c3ccc4nc(N)oc4c3)c/c(=N\c3ccccc3NC(=O)CCN)c2c1	binding			1 µM	remaining binding	106%
CCCCC(=O)Nc1ccc(-c2ccc3ncn(CCC)c(=O)c3c2)cn1	binding		competition with immobilised ligand	0.5 µM	remaining binding	83%
CO[C@@H]1[C@H](N(C)C(=O)c2ccccc2)C[C@H]2O[C@]1(C)n1c3ccccc3c3c4c(c5c6ccccc6n2c5c31)C(=O)NC4	enzyme activity	inhibitor		1 µM	inhibition	92%
C[C@H]1CC[C@H](n2c3cnccc3c3cnc(Nc4ccc5c(n4)CCN(C(=O)CO)C5)nc32)CC1	cell-free assay			1 µM	remaining signal	100%
